Results: PubChem BioAssay
Active and inactive are the calls of the source.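 The calls were made as follows, unless noted: active = viability loss from added drug above about 55%, and viability with drug at most 40%, in both replicates (limit read from the data, passing the limit was not always enough); inconclusive = both conditions met in only one replicate; inactive = neither replicate meets both conditions.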

Assays:
[1] = reduced viability of SK-BR-3 breast cancer cells – cell-based, 24 h, human, pilot screen (AID 572;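 active = viability at or below 10% of carrier control in both of two separate runs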;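 also: compound exposure lasted between 18 and 24 h rather than exactly 24 h; 100% = carrier-treated control wells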); conditions: SK-BR-3 viability, CellTiter-Glo luminescence, at 10 µM, stronger effect = lower value
[2] = HUVEC growth inhibition – cell-based, human, primary screen (AID 575;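 active = viability at or below 30% in both replicate assays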;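 also: 100% = median of untreated cell wells with 0.1% DMSO on each plate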); conditions: HUVEC proliferation, CellTiter-Glo luminescence, 72 h; at 10 µM; stronger effect = lower value
How it was run: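 Material: primary human umbilical vein endothelial cells / Schedule: 72 h exposure, 37 °C, 5% CO2, 30 min RT equilibration / Signal: ATP-based CellTiter-Glo luminescent read / Read-out basis: percent of median DMSO-control luminescence / Control set: 32 DMSO-only cell-control wells (high), 32 MePR drug-control wells (low) per plate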

[3] = H69AR cell proliferation blockers – human, duplicate replicates, primary screen (AID 580;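 active = viability at or under a set limit in both replicates, limit being median viability minus 3 SD, cut at about 48% in these data, passing the limit was not always enough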;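 also: 100% = mean luminescence of untreated wells and 0% = no signal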); conditions: H69AR lung tumor cells viability, ATP luminescence, 72 h; at 10 µM; stronger effect = lower value
[4] = MRP1 drug-resistance reversers in H69AR cells – cell-based, doxorubicin co-treatment, pilot screen (AID 601); conditions: CellTiter-Glo, 72 h, at 10 µM; for differential viability (reversal): stronger effect = higher value
[5] = yeast transport mutant growth inhibition pilot in 384-well plates, post-Golgi transport modulator project (AID 636; in the data active = inhibition above about 31%); conditions: absorbance 615 nm, about 18 h, stronger effect = higher value
[6] = growth suppression of yeast trafficking mutant, preliminary HTS, modulators of trafficking downstream of Golgi apparatus project, 1536-format plate, OD 615 nm (AID 637; in the data active = inhibition above about 30%); conditions: yeast transport mutant growth, absorbance 615 nm, 18 h; stronger effect = higher value
[7] = H69AR cells + 2 uM doxorubicin, measured here: viability with 2 uM doxorubicin, stronger effect = lower value
[8] = H69AR cells, compound alone cytotoxicity

## O=C(c1ccccc1)c1ccc(N2CCNCC2)cc1
[1]
  viability: 129% (inactive)
[2]
  viability: 96.4% (inactive)
[3]
  viability: 84.5% (inactive)
[4]; H69AR cells + 2 uM doxorubicin
  differential viability (reversal): -5.36% (inactive)
[4]; [7]
  viability: 89.9%
[4]; [8]
  viability: 84.5%
[5]
  inhibition: -2.05% (inactive)
[6]
  inhibition: 6.91% (inactive)

## Cc1cc(Br)c(S(=O)(=O)n2nnc3ccccc32)cc1C
[1]
  viability: 107% (inactive)
[2]
  viability: 101% (inactive)
[3]
  viability: 81.8% (inactive)
[4]; H69AR cells + 2 uM doxorubicin
  differential viability (reversal): -4.02% (inactive)
[4]; [7]
  viability: 85.8%
[4]; [8]
  viability: 81.8%
[5]
  inhibition: -8.22% (inactive)
[6]
  inhibition: 5.09% (inactive)

## O=C(O)c1ccc(CSc2ncn[nH]2)cc1
[1]
  viability: 107% (inactive)
[2]
  viability: 105% (inactive)
[3]
  viability: 94.4% (inactive)
[4]; H69AR cells + 2 uM doxorubicin
  differential viability (reversal): -6.27% (inactive)
[4]; [7]
  viability: 101%
[4]; [8]
  viability: 94.4%
[5]
  inhibition: -6.16% (inactive)
[6]
  inhibition: 0.55% (inactive)

## CCC(c1c(C)n(C)n(-c2ccccc2)c1=O)c1c(C)n(C)n(-c2ccccc2)c1=O
[1]
  viability: 78% (inactive)
[2]
  viability: 103% (inactive)
[3]
  viability: 100% (inactive)
[4]; H69AR cells + 2 uM doxorubicin
  differential viability (reversal): 8.48% (inactive)
[4]; [7]
  viability: 91.5%
[4]; [8]
  viability: 100%
[5]
  inhibition: -5.21% (inactive)
[6]
  inhibition: 4.73% (inactive)

## CN1CC=C2C(C#N)=C(N)C(C#N)(C#N)C(Cc3ccccc3)C2C1 (stereo not drawn)
[1]
  viability: 85% (inactive)
[2]
  viability: 69% (inactive)
[3]
  viability: 84.6% (inactive)
[4]; H69AR cells + 2 uM doxorubicin
  differential viability (reversal): -2.88% (inactive)
[4]; [7]
  viability: 87.5%
[4]; [8]
  viability: 84.6%
[5]
  inhibition: -8.22% (inactive)
[6]
  inhibition: -7.26% (inactive)

## CC(=O)NC(C)C(=O)OCc1ccc(Cl)cc1Cl (stereo not drawn)
[1]
  viability: 66% (inactive)
[2]
  viability: 99.5% (inactive)
[3]
  viability: 103% (inactive)
[4]; H69AR cells + 2 uM doxorubicin
  differential viability (reversal): 7.35% (inactive)
[4]; [7]
  viability: 95.2%
[4]; [8]
  viability: 103%
[5]
  inhibition: -4.79% (inactive)
[6]
  inhibition: -1.27% (inactive)

## Brc1c(NC2=NCCN2)ccc2nccnc12
[1]
  viability: 105% (inactive)
[2]
  viability: 106% (inactive)
[3]
  viability: 95% (inactive)
[4]; H69AR cells + 2 uM doxorubicin
  differential viability (reversal): -7.09% (inactive)
[4]; [7]
  viability: 102%
[4]; [8]
  viability: 95%
[5]
  inhibition: -0.39% (inactive)
[6]
  inhibition: 15.3% (inactive)

## O=C(c1csc2ccccc12)N1CCCCCC1
[1]
  viability: 109% (inactive)
[2]
  viability: 83.7% (inactive)
[3]
  viability: 104% (inactive)
[4]; H69AR cells + 2 uM doxorubicin
  differential viability (reversal): 9.99% (inactive)
[4]; [7]
  viability: 93.9%
[4]; [8]
  viability: 104%
[5]
  inhibition: -1.51% (inactive)
[6]
  inhibition: -3.87% (inactive)

## NS(=O)(=O)c1ccc(C(=O)O)cc1
[1]
  viability: 92% (inactive)
[2]
  viability: 93.4% (inactive)
[3]
  viability: 99% (inactive)
[4]; H69AR cells + 2 uM doxorubicin
  differential viability (reversal): 11.6% (inactive)
[4]; [7]
  viability: 87.5%
[4]; [8]
  viability: 99%
[5]
  inhibition: 5.45% (inactive)
[6]
  inhibition: -5.33% (inactive)

## CC(=O)OCC(=O)[C@@]1(O)CC[C@H]2[C@@H]3CCC4=CC(=O)CC[C@]4(C)[C@H]3C(=O)C[C@@]21C
[1]
  viability: 108% (inactive)
[2]
  viability: 95.9% (inactive)
[3]
  viability: 104% (inactive)
[4]; H69AR cells + 2 uM doxorubicin
  differential viability (reversal): 8.62% (inactive)
[4]; [7]
  viability: 95.2%
[4]; [8]
  viability: 104%
[5]
  inhibition: -4.55% (inactive)
[6]
  inhibition: -1.33% (inactive)

## CCn1cc(C(=O)O)c(=O)c2cc(F)c(N3CCNCC3)cc21
[1]
  viability: 105% (inactive)
[2]
  viability: 91.1% (inactive)
[3]
  viability: 92.1% (inactive)
[4]; H69AR cells + 2 uM doxorubicin
  differential viability (reversal): 3.17% (inactive)
[4]; [7]
  viability: 88.9%
[4]; [8]
  viability: 92.1%
[5]
  inhibition: -3.77% (inactive)
[6]
  inhibition: 7.83% (inactive)
